Env fusion inh – blocks HIV Env-driven cell-cell fusion; HeLa-JRFL Env/CEM21 cell fusion, luciferase; inhibition, % at 12.3 µM; 1.1% of 360,000 active; AID 651610;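 active = mean replicate inhibition score of at least 50 and every replicate individually at or above 50; inconclusive = only one of the two criteria met; inactive = mean below 50 and not all replicates reaching 50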
rRNA inh HTS – selective bacterial rRNA inhibition in E. coli | E. coli WT GFP vs humanized-ribosome RFP mutants, fluorescence, 24 h; active compounds read low; DMSO median 0, no signal -100 | GFP signal change (wild-type ribosome), % (no concentration beside the values) | 1.6% of 350,000 active | AID 720706;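 active = significant combined selectivity score with lowered wild-type GFP, culture density cut under 30%, mutant RFP and density less affected; inactive = any of these conditions unmet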
FN deposit inh – fibronectin deposition inhibition. AH1F fibroblasts, Alexa488-fibronectin deposition fluorescence, overnight. inhibition, % at 12.6 µM. 0.086% of 350,000 active. AID 743247;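 active = mean inhibition across replicates of 30% or more, regardless of how many single replicates reach that level; inconclusive = mean under 30% yet at least half of replicates reach 30%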
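Schedule: 1 h cell adhesion before compound, then overnight fibronectin incubation; test system: AH1F fibroblast monolayer depositing Alexa488-labelled fibronectin into matrix; quantity: 10000 AH1F cells per well; probe or stimulus: fluorescent fibronectin at 24 nM final; signal: fluorescence, ex 485 nm, em 525 nm; evaluation: percent inhibition as loss of matrix-bound fibronectin fluorescence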
ERp5 inh – blocks human ERp5 reductase activity on insulin; 0.05% of 350,000 active; Q15084; ERp5 insulin aggregation, absorbance 650 nm, 90 min; AID 651711; inhibition, % at 9.99 µM;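 active = mean replicate inhibition above about 25%, with every replicate also reaching it, limit read from the data, passing the limit was not always enough; inconclusive = only one of those two criteria met; inactive = neither criterion met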
PvdQ inh – P. aeruginosa PvdQ acylase inhibition; purified PvdQ acylase, fluorescence plate reader; inhibition, % at 10 µM; 0.063% of 340,000 active; AID 488965; in the data active = inhibition above about 30%, passing the limit was not always enough; inconclusive = no clear call, values can overlap the other calls
PDI inh – inhibitors of human protein disulfide isomerase; inhibition, % at 10 µM; 0.052% of 350,000 active; PDI insulin aggregation turbidity, A650, 90 min;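 active = mean inhibition across replicates of 30% or more, whatever share of single replicates reach that level; inconclusive = mean inhibition below 30% while every single replicate reaches 30%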
Target sequence (P07237 whole entry, looked up): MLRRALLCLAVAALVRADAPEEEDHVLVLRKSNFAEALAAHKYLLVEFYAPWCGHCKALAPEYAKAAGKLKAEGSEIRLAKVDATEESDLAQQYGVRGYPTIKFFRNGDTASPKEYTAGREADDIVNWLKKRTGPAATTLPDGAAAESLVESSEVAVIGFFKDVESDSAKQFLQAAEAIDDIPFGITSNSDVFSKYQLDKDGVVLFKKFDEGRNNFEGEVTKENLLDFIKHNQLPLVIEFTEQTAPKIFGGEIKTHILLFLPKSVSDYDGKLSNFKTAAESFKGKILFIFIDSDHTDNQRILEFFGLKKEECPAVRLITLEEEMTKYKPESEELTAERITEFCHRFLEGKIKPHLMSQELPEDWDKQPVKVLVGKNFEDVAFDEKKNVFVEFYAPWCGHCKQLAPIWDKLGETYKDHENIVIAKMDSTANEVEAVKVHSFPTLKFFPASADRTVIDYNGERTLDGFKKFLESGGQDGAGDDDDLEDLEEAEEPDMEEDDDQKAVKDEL
A number is an active result; 0 = inactive; ? = inconclusive; - = no result shown; [ ] = remark or other dose. The list is not random: actives were taken first. Their share in the collection is about 2.2%.

SMILES | Env fusion inh | rRNA inh HTS | FN deposit inh | ERp5 inh | PvdQ inh | PDI inh
Cc1noc(C)c1NC(=O)Nc1ccc2c(c1)C(=O)N([C@@H](C)CO)C[C@H](C)[C@H](CN(C)S(=O)(=O)c1cccs1)OCCCC[C@H](C)O2 | 69.9[16.7 µM] | 0 | 0 | 0 | - | -
Cc1ccn2c(NC3CCCCC3)c(-c3cccc(-c4cccc(Cl)c4)c3)nc2c1 | 69.6 | 0 | 0 | 0 | 0 | 0
CCC(=O)N(CCC(c1ccco1)C(C)C)Cc1ccccc1 (configuration not stated) | 0 | -38.6 | 0 | 0 | 0 | 0
O=C(Nc1ccccc1Cl)N1C[C@@H]2[C@H](c3ccccc31)[C@@H](CO)N2Cc1ccccc1 | - | 0 | - | 0 | - | -
O=C(Nc1cccnc1)c1ccc(CN2CCc3ccccc3C2)cc1 | 54 | - | 0 | - | 0 | 0
COC(=O)[C@]1(C)N[C@H](CN(C)S(=O)(=O)c2ccc(C(C)(C)C)cc2)[C@@H]2C(=O)N(C)C(=O)[C@@H]21 | 0 | -24.9 | 0 | 0 | 0 | 0
COc1ccc(S(=O)(=O)N[C@@H]2C=C[C@H](CC(=O)NCCc3ccncc3)O[C@@H]2CO)cc1 | - | 0 | 0 | 0 | - | -
C[C@H](CO)N1C[C@H](C)[C@@H](CN(C)C(=O)Nc2ccc(C(F)(F)F)cc2)OCCCC[C@H](C)Oc2ccc(NC(=O)Nc3ccc(F)cc3)cc2C1=O | 0 | 0 | 0 | 0 | - | -
COc1ccc(-c2nnn(CC(=O)N3CCN(c4ccccc4OC)CC3)n2)cc1OC | 0 | -17 | 0 | 0 | 0 | 0
CO[C@@H]1CN(C)C(=O)c2cc(NS(=O)(=O)c3ccc(F)cc3)ccc2OC[C@H](C)NC[C@H]1C | 0 | 0 | 0 | 0 | - | -
C[C@@H]1CN([C@H](C)CO)C(=O)c2cc(NC(=O)NC3CCCCC3)ccc2O[C@@H](C)CCCCO[C@H]1CN(C)Cc1ccc2c(c1)OCO2 | 0 | 0 | - | 0 | - | -
CNc1nc2c(c(=O)n(C)c(=O)n2C)n1Cc1ccccc1 | 68.6 | - | 0 | - | 0 | 0
CN(C)C(=O)c1ccc(-c2ccc(C3[C@H]4CNC[C@@H]3N4C(=O)NC3CCCC3)cc2)cc1 (some centres not stated) | - | 0 | 0 | 0 | - | -
COC(=O)[C@]1(C)N[C@H](CN(C)S(=O)(=O)c2ccc(OC(F)(F)F)cc2)[C@@H]2C(=O)N(C)C(=O)[C@@H]21 | - | 0 | 0 | 34.1 | 0 | 0
CN1[C@@H]2Cn3c(ccc(-c4ccccc4)c3=O)[C@H]1[C@@H](C(=O)NC1CCCCC1)[C@@H]2CO | - | 0 | - | 0 | - | -
C[C@@H]1CN([C@H](C)CO)C(=O)c2cc(C#CC3CCCCC3)cnc2O[C@H]1CN(C)C(=O)NC1CCCC1 | 0 | 0 | 0 | 0 | - | -
Cc1ccccc1-n1c(-c2ccc3ccccc3n2)n[nH]c1=S | 0 | -33 | 0 | 0 | 0 | 0
O=C(CSc1nc2ccc(Cl)cc2[nH]1)c1cccs1 | 0 | -25 | 0 | 0 | 0 | 0
Cn1c(N)c(C(=O)COC(=O)/C=C/c2ccc(F)cc2)c(=O)n(C)c1=O | 0 | 0 | 0 | 0 | 0 | 0
CCOC1=C2[C@@H](CN(S(=O)(=O)c3ccccc3C)[C@H]2c2ccc(Cl)cc2)[C@H]2C(=O)NC(=O)[C@H]2C1 | 79.0 | 0 | 0 | 0 | - | -
COc1ccc2cc(C(=O)C3CCCN(C(=O)C4=NN(C)C(=O)CC4)C3)ccc2c1 (configuration not stated) | 0 | -25.6 | 0 | 0 | 0 | 0
C[C@H]1CN([C@@H](C)CO)C(=O)c2cc(C#Cc3ccccc3F)cnc2O[C@@H]1CN(C)S(=O)(=O)c1ccccc1F | 0 | 0 | 0 | 0 | - | -
CO[C@@H]1CN(C)C(=O)c2cc(NC(=O)C3CCCCC3)ccc2OC[C@H](C)N(C)C[C@@H]1C | - | 0 | - | 0 | - | -
O=C(Nc1cccc(C(=O)O)c1)Nc1ccc2c(c1)OCO2 | 83 | 0 | 0 | 0 | 0 | 0
COc1ccc(-c2cnc3c(c2)C(=O)N([C@@H](C)CO)C[C@H](C)[C@H](CN(C)C(=O)Cc2ccncc2)O3)cc1 | 0 | 0 | - | 0 | - | -
SMILES | Env fusion inh | rRNA inh HTS | FN deposit inh | ERp5 inh | PvdQ inh | PDI inh
COc1ccc2c(c1)c(C(C)=O)c(C)n2-c1ccccc1OC | 0 | -35.6 | 0 | 0 | 0 | 0
C#CCOCCOCCOCCNc1nc(N2CCN(C(=O)[C@H](CCCCN)n3cc([C@@H](N)C(C)CC)nn3)CC2)nc(N2CCN(C(=O)[C@H](Cc3cc4ccccc4[nH]3)n3cc([C@@H](N)CC(C)C)nn3)CC2)n1 (some centres not stated) | - | - | - | - | 0 | 43.5
CCCCn1c(N)c(N(CC(C)C)C(=O)c2ccc(S(=O)(=O)N(CC)c3ccccc3)cc2)c(=O)[nH]c1=O | 102 | 0 | 0 | 0 | 0 | 0
N#CC(C#N)=C1C=CC=CN1/C(=C\c1ccco1)C(=O)c1ccc(-c2ccccc2)cc1 | 0 | - | 0 | - | 0 | 0
CCC(O)(CC)C(=O)N/N=C/c1cc(Br)cc(Br)c1O | 0 | -21.1 | 0 | 0 | 0 | 0
COc1cccc(Cn2cccc(NC(=O)Nc3cccc(C#N)c3)c2=O)c1 | 0 | 0 | 0 | 0 | - | -
COC(=O)[C@H](Cc1ccccc1)N(C)S(=O)(=O)c1cccc(S(=O)(=O)N(C)[C@@H](Cc2ccccc2)C(=O)OC)c1 | 0 | 0 | 0 | 0 | 0 | 0
CN(C)c1cc(Nc2ccc(O)cc2)c([N+](=O)[O-])c2nonc12 | 0 | 0 | 0 | 0 | 0 | 0
CO[C@@H](CN(C)S(=O)(=O)c1ccc(F)cc1)[C@H](C)CN([C@@H](C)CO)S(=O)(=O)c1cccc(Cl)c1 | - | 0 | 0 | 0 | - | -
Cc1nc(N2CCN(C(=O)COc3ccccc3)CC2)c2c(C)c(C)sc2n1 | 61.5 | - | 0 | - | 0 | 0
COCC(C)n1c(C)cc(C(=O)CSc2nnnn2-c2ccc(O)cc2)c1C (configuration not stated) | 0 | -28 | 0 | 0 | 0 | 0
N#C/C(=C/c1ccco1)c1nc2ccccc2s1 | 0 | - | 0 | - | 41.5 | 0
COc1ccc([C@H]2CC(=O)C=C(c3ccc(F)cc3OCc3ccccc3)C2)cc1OC | 72 | 0 | 0 | 0 | 0 | 0
Cc1ccccc1Oc1ccc(-c2nc(N)nc(N)n2)cc1 | 0 | - | 0 | - | 0 | 0
CN(C)C(=O)c1cccc(-c2ccc([C@@H]3[C@@H](CO)N4C(=O)CN(C(=O)C5CCCC5)C[C@@H]34)cc2)c1 | - | 0 | 0 | 0 | - | -
CO[C@H]1CN(C)C(=O)c2ccc(NC(=O)C3CC3)cc2OC[C@H](C)N(Cc2cccnc2)C[C@H]1C | - | 0 | 0 | 0 | - | -
Cc1ccc(CCNS(=O)(=O)c2ccc3c(c2)NC(=O)CCS3)cc1 | 0 | 0 | 0 | 0 | 0 | 0
O=C(Nc1ccccc1)N1CC(=O)N2[C@H](CO)[C@@H](c3ccc(-c4ccc(F)cc4)cc3)[C@H]2C1 | - | 0 | - | - | - | -
COc1cccc(-c2ccc([C@H]3[C@@H](CO)N4CCCCN(Cc5cncnc5)C[C@H]34)cc2)c1 | - | 0 | - | 0 | - | -
CCOC(=O)c1ccc(NC(=O)c2c(C)[nH]c(C(=O)OCC)c2C)cc1 | 0 | - | - | - | 0 | 0
CCCn1c(=S)[nH]c2cc(C(=O)N(CCO)Cc3ccccc3)ccc2c1=O | 0 | -29.6 | 0 | 0 | 0 | 0
CCCc1nc2ccccc2n1Cc1ccccc1OC | 0 | -45 | 0 | 0 | 0 | 0
C[C@@H]1CCCCO[C@@H](CN(C)CC2CCCCC2)[C@@H](C)CN([C@H](C)CO)C(=O)c2cc(NS(=O)(=O)c3cn(C)cn3)ccc2O1 | 0 | 0 | - | 0 | - | -
c1ccc(CCSc2ncnc3nc[nH]c23)cc1 | 0 | 0 | 0 | 0 | 0 | 0
C[C@H]1CCCCO[C@@H](CN(C)Cc2ccccc2)[C@@H](C)CN([C@@H](C)CO)C(=O)c2cc(NC(=O)Nc3cccc4ccccc34)ccc2O1 | 109.9[16.7 µM] | 0 | 0 | 0 | - | -
